T cell HTS: T cell immune modulators affecting CD8 T cell-vesicle binding. 2C CD8+ T cell-vesicle binding, flow cytometry; active compounds read low. response (vesicle binding), % at 7 µM. 330,000 compounds, 0.068% hits;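 active = response, share of CD8 T cells binding vesicles, and their 90th percentile fluorescence all below set limits, cut at about 80% in these data, passing the limit was not always enough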;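 note: values below 100% mean blocked vesicle binding to the CD8+ T cells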
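Material: 2C TCR transgenic mouse naive CD8+ T cells, MACS-purified. Also added: QL9-charged Drosophila Ld/ICAM-1/B7-1 vesicles. Timing: binding 1.5 h at 37 °C. Measured by: high-throughput flow cytometry with anti-B7-1 and anti-CD8 staining. Read-out: percent CD8+ FL2 mean versus row control. Controls: Unloaded micro-vesicles (low), QL9 vesicles with 0.7% DMSO (high).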
N-glyco inh: blocks N-linked glycosylation in D54 reporter cells; D54 ERlucT glycosylation luciferase reporter, 24 h; percent of 100 nM tunicamycin response; reporter increase, % at 12.5 µM; 360,000 compounds, 0.23% hits;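 active = mean luciferase reporter signal, scaled so untreated is 0 and the glycosylation-blocking control 100, at or above a set limit in every replicate; inconclusive = mean reaches the limit but not every replicate does; inactive = mean below the limit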;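 note: luciferase carries N-glycosylation sites so blocking glycosylation raises the light; 0% = median of neutral control wells and 100% = median of 100 nM tunicamycin wells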
ALR H2O2 inh: inhibitors of human sulfhydryl oxidase ALR. inhibition, % (concentration not given with the values). purified ALR, DTT oxidation, H2O2 HRP-luminol luminescence. 290,000 compounds, 3.8% hits;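 active = mean replicate inhibition above about 79%, with every replicate also reaching it, limit read from the data; inconclusive = only one of the two criteria met; inactive = mean below limit and not every replicate reaching it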
Target sequence (P55789 whole entry, looked up): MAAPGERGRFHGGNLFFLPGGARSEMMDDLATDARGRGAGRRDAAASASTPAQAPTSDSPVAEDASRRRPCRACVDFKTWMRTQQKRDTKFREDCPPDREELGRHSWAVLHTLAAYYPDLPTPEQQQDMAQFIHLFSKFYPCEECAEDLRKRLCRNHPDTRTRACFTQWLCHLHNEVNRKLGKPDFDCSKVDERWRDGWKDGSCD
* = called active by the depositor; ? = inconclusive; · = no result given. This excerpt belongs to a sample that is enriched for hits.

SMILES	T cell HTS	N-glyco inh	ALR H2O2 inh
Cc1ccc(S(=O)(=O)N2CCC(C(=O)Nc3ccccc3N3CCCC3)CC2)c(C)c1	139	4	·
O=C(CCN1CCOCC1)NNC(=S)NC(=O)c1ccc(Br)cc1	891	0	99*
COc1ccccc1NC(=O)CSc1nc(=O)n(CCN(C)C)c2c1CCCC2	426	-1	-4
Cc1c[nH]c2cccc(OCC(CNC(C)(C)C)OC(=O)c3ccccc3)c12 (stereo not given)	250	-5	81*
O=C(CSc1nc2ccccc2s1)Nc1ccc(Cl)c(C(=O)O)c1	397	0	99*
CC(C)(CNC(=O)c1ccc(Br)o1)CNC(=O)c1ccc(Br)o1	·	-3	·
N#CC(=Cc1ccnc2ccccc12)c1ccccc1	·	-6	·
CN(CCc1ccccc1)C(=O)c1ccc(NC(=O)Cc2ccc(NC(=O)C3CCCN(C(=O)c4ccccc4)C3)cc2)cc1 (stereo not given)	·	14	·
c1ccc(-c2nc(NCc3cccs3)c3ccccc3n2)cc1	450	11	-1
Cc1ccc(S(=O)(=O)Nc2cc(C)c(O)cc2C)cc1	114	0	98*
CN(C)S(=O)(=O)c1ccc(C(=O)N2CCN=C2SCc2ccccc2)cc1	184	0	-12
CCCNC1=CC(=O)CC(C)(C)C1	257	2	-2
CC1=CC(C)(C)NC(=S)N1c1ccc(N(C)C)cc1	·	1	·
COc1ccc(-c2nnc3n2CCCCC3)cc1OC	361	3	·
CC1(C)CC(=O)C2=C(C1)OC1=C(C(=O)CC(C)(C)C1)C2c1ccc(O)c([N+](=O)[O-])c1	288	-1	-5
Oc1ccc(O)c(/C(=N/Nc2ccccc2)c2ccccc2)c1	528	·	·
Cc1ccc(S(=O)(=O)NCC(=O)OCc2csc(CC(=O)Nc3ccccc3C)n2)cc1C	·	0	·
C=CCNC(=S)NN=C1CCC(c2ccccc2)CC1 (stereo not given)	197	0	0
CCc1cc(SC#N)cc(C)c1NC(=O)CCl	261	13	98*
CCOc1cc(/C=N/Nc2ccccc2Cl)ccc1OCC(=O)O	371	5	99*
C=CCNc1nc(N)c(C(=O)Nc2cc(C)on2)s1	351	1	11
O=C(O)CCc1ccc(-c2cccs2)n1NC(=O)c1ccccc1Br	313	-1	99*
Cc1ccc(S(=O)(=O)NNC(=O)C(=O)NNc2ccccn2)cc1	174	1	95*
COc1ccc(N2CCN(C(=O)CSc3nnnn3C3CC3)CC2)cc1	284	-1	87*
CCCCSc1nc(O)c(C2OC(=O)c3c2ccc(OC)c3OC)c(=O)n1C (stereo not given)	321	0	?
SMILES	T cell HTS	N-glyco inh	ALR H2O2 inh
COc1ccc(N2CCN(C3CCCN(C(=O)c4cccc(C)n4)C3)CC2)cc1 (stereo not given)	353	1	58
CCC(CO)n1c(SCc2cc(=O)oc3cc(C)ccc23)nc2ccccc2c1=O (stereo not given)	180	0	99*
Cc1cc(N(C)Cc2ccccc2)nc2cc(O)ccc12	160	-2	98*
O=C(c1ccc(CS(=O)Cc2ccccc2Cl)o1)N1CCN(c2ccccn2)CC1 (stereo not given)	222	0	99*
O=c1[nH]n(-c2ccc(Cl)cc2)c2ncccc12	537	1	99*
CC(C)(C)OC(=O)C[C@H]1C/C=C\C[C@H](CC(=O)NCCO)C(=O)N[C@@H](Cc2ccccc2)COC1=O	351	-1	-3
CCCCCCn1c(=O)n2n(c1=O)[C@@H]1CN(S(=O)(=O)c3ccc(C)cc3)C[C@]1(O)[C@@H](OC(=O)Nc1c(C)noc1C)C2	·	3	·
COc1ccc(C(=O)Cn2c(C)nc([N+](=O)[O-])c2Br)cc1	300	6	1
COc1cc(/C=C/C(=O)Nc2ccncc2)cc(OC)c1OC	216	3	85*
Cc1nc2c(C(=O)NCCC(C)C)c[nH]n2c(=O)c1Cl	282	2	95*
Cc1ccc(C)c(CC(=O)N2CCCC(c3cc(C(=O)Nc4ccccc4Cl)no3)C2)c1 (stereo not given)	·	-2	·
Nc1sccc1C(=O)c1ccccc1	564	·	98*
CN(C)c1ccc(/C=C/c2cccc[n+]2[O-])cc1	505	-3	?
CCC1(C)CN=C(c2ccccc2)NC1 (stereo not given)	·	0	·
Cc1ccc(Cn2c(SCc3cccnc3)nc3c2c(=O)n(C)c(=O)n3C)cc1	309	-3	0
Nc1ccc(C(=O)N2CCN(S(=O)(=O)c3ccc(Br)cc3)CC2)cc1[N+](=O)[O-]	351	-1	-15
CCOc1ccc(-c2nc(CSCC(=O)NCCN3CCOCC3)c(C)o2)cc1	215	3	99*
CCSc1nc(N2CCOCC2)c2c(c1C#N)CC(C)(C)N(C)C2	238	2	·
Cc1cc(NC(=O)CSc2nccn2-c2ccc(Cl)cc2)no1	315	-1	99*

Assay outcomes from PubChem BioAssay.
